According to ChEMBL document CHEMBL3272032, “Antifolate studies. Activities of 40 potential antimalarial compounds against sensitive and chlorguanide triazine resistant strains of folate-requiring bacteria and Escherichia coli” (J Med Chem, 1977):
Active and inactive are the calls of the source. No cut-off for these calls is given here.

Key:
[1] = system: Enterococcus faecium; assay: Antibacterial activity against chlorguanide triazine-resistant Streptococcus faecium ATCC 8043 assessed as reduction in growth in presence of 0.002 ug/ml folic acid; assay type: functional, organism-based
Method in brief: (§1)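 Folate-requiring strains grown in medium with folic acid, 0.002 µg/ml for S. faecium and 0.001 µg/ml for L. casei; P. cerevisiae given folinic acid, 0.001 µg/ml. Resistant substrains came from serial transfer in rising chlorguanide triazine, and the most resistant were used. Compounds tested up to 1000 µg/ml, or 100 µg/ml when supply was limited. Growth read as Klett turbidity; IC50 is the µM concentration giving 50% growth inhibition.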

[2] = system: Lacticaseibacillus casei; assay: Antibacterial activity against sensitive Lactobacillus casei ATCC 7469 assessed as reduction in growth in presence of 0.001 ug/ml folic acid; assay type: functional, organism-based
Method in brief: (§2)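 Folate-requiring strains in the medium of the earlier assay method. Folic acid was 0.002 μg/ml for S. faecium and 0.001 μg/ml for L. casei. Turbidity read on a Klett-Summerson colorimeter. IC50 is the micromolar concentration reducing growth to 50% of control. Top concentration was 1000 μg/ml, or 100 μg/ml if supply was limited.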

[3] = system: Lacticaseibacillus casei; assay: Antibacterial activity against chlorguanide triazine-resistant Lactobacillus casei ATCC 7469 assessed as reduction in growth in presence of 0.001 ug/ml folic acid; assay type: functional, organism-based; method in brief: as §1
[4] = system: Pediococcus; assay: Antibacterial activity against sensitive Pediococcus cerevisiae ATCC 808 assessed as reduction in growth in presence of 0.001 ug/ml folinic acid; assay type: functional
Method in brief: (§3)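 P. cerevisiae grown with folinic acid at 0.001 μg/ml in the earlier-described medium. Turbidity read on a Klett-Summerson colorimeter. IC50 is the micromolar concentration reducing growth to 50% of control. Top concentration was 1000 μg/ml, or 100 μg/ml when supply was limited.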

[5] = system: Pediococcus; assay: Antibacterial activity against chlorguanide triazine-resistant Pediococcus cerevisiae ATCC 808 assessed as reduction in growth in presence of 0.001 ug/ml folinic acid; assay type: functional; method in brief: as §1
[6] = system: Escherichia coli; assay: Antibacterial activity against sensitive Escherichia coli ATCC 10536 assessed as reduction in growth in presence of p-aminobenzoic acid; assay type: functional, organism-based
Method in brief: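 Reversal test. Drug inhibition was challenged with PABA in Sahyun et al. medium plus 0.6% acid-hydrolyzed casein. Growth read as turbidity on a Klett-Summerson colorimeter. Scored as reversal or nonreversal of the drug inhibition.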

[7] = system: Plasmodium berghei; assay: Antimalarial activity against Plasmodium berghei infected in sc dosed mouse assessed as active dose required to increase of 100% in mean survival time; assay type: functional; conditions: read-out: MED
Method in brief: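 Mice received a standard blood-induced P. berghei inoculum and were then treated with one subcutaneous dose of compound suspended in peanut oil. The minimum active dose is the lowest dose that raised mean survival time by 100%.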

[8] = system: Plasmodium berghei; assay: Antimalarial activity against Plasmodium berghei infected in sc dosed mouse assessed as dose required to survivors for period of 60 days; assay type: functional
Method in brief: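 Mice infected with a blood-induced P. berghei inoculum were given one subcutaneous dose in peanut oil. Survivors at 60 days counted as cured. The minimum curative dose is the lowest dose that cured any mouse.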

[9] = system: Enterococcus faecium; assay: Antibacterial activity against sensitive Streptococcus faecium ATCC 8043 assessed as reduction in growth; assay type: functional, organism-based; method in brief: as §1
[10] = system: Enterococcus faecium; assay: Antibacterial activity against chlorguanide triazine-resistant Streptococcus faecium ATCC 8043 assessed as reduction in growth; assay type: functional, organism-based; method in brief: as §1
[11] = system: Enterococcus faecium; assay: Fold increase in resistance, ratio of IC50 for chlorguanide triazine-resistant Streptococcus faecium ATCC 8043 to IC50 for sensitive Streptococcus faecium ATCC 8043; assay type: functional
Method in brief: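 Resistant S. faecium substrain raised by serial transfer in increasing chlorguanide triazine. IC50 (µM, 50% growth inhibition by turbidity) was found for resistant and parent strains in folic acid (0.002 µg/ml) medium. Fold increase taken as IC50 resistant / IC50 sensitive.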

[12] = system: Lacticaseibacillus casei; assay: Antibacterial activity against sensitive Lactobacillus casei ATCC 7469 assessed as reduction; assay type: functional, organism-based; method in brief: as §1
[13] = system: Lacticaseibacillus casei; assay: Antibacterial activity against chlorguanide triazine-resistant Lactobacillus casei ATCC 7469 assessed as reduction in growth; assay type: functional, organism-based; method in brief: as §1
[14] = system: Lacticaseibacillus casei; assay: Fold increase in resistance, ratio of IC50 for chlorguanide triazine-resistant Lactobacillus casei ATCC 7469 to IC50 for sensitive Lactobacillus casei ATCC 7469; assay type: functional
Method in brief: (§4)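 Resistant substrains were made by serial transfer in rising concentrations of cycloguanil, and the most resistant isolate of each organism was used. Both strains were assayed turbidimetrically under identical conditions. FIR = IC50 of the resistant strain divided by IC50 of the sensitive parent.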

[15] = Antibacterial activity against sensitive Pediococcus cerevisiae ATCC 808 assessed as reduction; assay type: functional; method in brief: as §3
[16] = Antibacterial activity against chlorguanide triazine-resistant Pediococcus cerevisiae ATCC 808 assessed as reduction in growth; assay type: functional; method in brief: as §1
[17] = system: Pediococcus; assay: Fold increase in resistance, ratio of IC50 for chlorguanide triazine-resistant Pediococcus cerevisiae ATCC 808 to IC50 for sensitive Pediococcus cerevisiae ATCC 808; assay type: functional; method in brief: as §4
[18] = system: Escherichia coli; assay: Antibacterial activity against sensitive Escherichia coli ATCC 10536 assessed as reduction in growth; assay type: functional, organism-based
Method in brief: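 Growth inhibition in Sahyun et al. medium plus 0.6% acid-hydrolyzed casein. Growth read as turbidity on a Klett-Summerson photoelectric colorimeter. IC50 is the micromolar concentration giving 50% growth inhibition. Top concentration was 1000 μg/ml, or 100 μg/ml when compound was limited.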

[19] = system: Enterococcus faecium; assay: Antibacterial activity against sensitive Streptococcus faecium ATCC 8043 assessed as reduction in growth in presence of 0.002 ug/ml folic acid; assay type: functional, organism-based; method in brief: as §2

Compound | inhibition [1] | inhibition [2] | inhibition [3] | inhibition [4] | inhibition [5] | inhibition [6] | minimal effective dose [7] [mg/kg] | MCD [8] [mg/kg] | IC50 [9] [µM] | IC50 [10] [µM] | Ratio IC50 [11] | IC50 [12] [µM] | IC50 [13] [µM] | Ratio IC50 [14] | IC50 [15] [µM] | IC50 [16] [µM] | Ratio IC50 [17] | IC50 [18] [µM] | inhibition [19]
Nc1nc(N)c2cc(Oc3cc(Cl)cc(Cl)c3)ccc2n1 | inactive | inactive | inactive | inactive | inactive | Active | 320 | 640 | 0.009 | 1.3 | 144 | 0.25 | 0.04 | 0.16 | 0.12 | 1.4 | 11.7 | 2 | inactive
CN(Cc1cnc2nc(N)nc(N)c2n1)c1ccc(C(=O)N[C@@H](CCC(=O)O)C(=O)O)cc1 [METHOTREXATE] | Active | Active | Active | inactive | inactive | Active | > 640 | >640 | 0.002 | 0.01 | 5 | 6e-05 | 1e-05 | 0.17 | 0.4 | 1.5 | 4 | 143 | Active
O=C1C(O)=C(CCCCCCCCC2CCCCC2)C(=O)c2ccccc21 [MENOCTONE] | Active | Active | Active | Active | Active | – | 40 | 160 | 407 | 394 | 1 | 61 | 19 | 0.3 | 1000 | 570 | 0.6 | > 2700 | Active
C/C(=C\C(=N\NC(=N)N)c1ccccc1)c1ccccc1 | – | Active | Active | Active | Active | Active | 160 | >640 | 11 | 60 | 6 | 48 | 41 | 1 | 25 | 13 | 0.5 | 51 | inactive
CCc1nc(N)nc(N)c1-c1ccc(Cl)cc1 [PYRIMETHAMINE] | inactive | inactive | inactive | inactive | inactive | Active | 10 | 40 | 0.008 | 10.5 | 1300 | 5.1 | 0.24 | 0.05 | 4 | 12 | 3 | 76 | inactive
N=C(N)NC(=O)Nc1ccc([N+](=O)[O-])cc1 | Active | Active | Active | Active | Active | – | 640 | 640 | 1300 | 2500 | 2 | 157 | 1800 | 12 | 83 | 197 | 2 | > 4480 | Active
CC(CNc1nc(Nc2ccc(Cl)c(Cl)c2)nc(C(Cl)(Cl)Cl)n1)N(C)C (centres undefined) | Active | Active | Active | Active | Active | – | 80 | 160 | 14.2 | 14.6 | 1 | 5.7 | 4.9 | 0.9 | 5.9 | 7.5 | 1 | – | Active
Clc1ccc(Nc2nc(NCCCN3CCCC3)c3ccccc3n2)cc1Cl | – | Active | – | Active | Active | Active | – | – | 32 | 22 | 0.7 | 10 | 5.7 | 0.6 | 3.5 | 7.9 | 2 | 10 | Active
Cc1nc(C)c(Cl)c(O)c1Cl [CLOPIDOL] | Active | Active | – | Active | Active | – | 160 | >640 | 3700 | 2200 | 0.6 | 1700 | 885 | 0.52 | 833 | 1000 | 1 | > 5200 | Active
CC1(C)N=C(N)N=C(N)N1c1ccc(Cl)cc1 [CYCLOGUANIL] | inactive | inactive | inactive | inactive | inactive | – | 20 | 40 | 0.017 | 3300 | 194000 | 16.3 | 2400 | 147 | 35 | 900 | 26 | > 3470 | inactive
C=C[C@H]1CN2CC[C@H]1C[C@H]2[C@H](O)c1ccnc2ccc(OC)cc12 [QUININE] | – | Active | – | Active | Active | – | 640 | >640 | > 2500 | > 2500 | – | 980 | 1200 | 1 | 780 | 850 | 1 | 1300 | –
CN1CCCCC1CNc1nc(-c2ccc(Cl)c(Cl)c2)nc(C(Cl)(Cl)Cl)n1 (centres undefined) | Active | Active | Active | Active | Active | – | 160 | 320 | 132 | 128 | 0.97 | 3 | 3.2 | 1.1 | 4.9 | 3.8 | 1 | – | Active
